Rpn11 inh: Rpn11 (human) deubiquitinase inhibition. 0.59% of 360,000 active. AID 588493. inhibition, % at 20 µM. human 26S proteasome, Ub4-pepOG fluorescence polarization; 20S core pre-blocked with epoxomicin. O00487;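 active = inhibition at 20 µM, scaled to each plate's controls, above about 33%, limit read from the data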
Target sequence (O00487 whole entry, looked up): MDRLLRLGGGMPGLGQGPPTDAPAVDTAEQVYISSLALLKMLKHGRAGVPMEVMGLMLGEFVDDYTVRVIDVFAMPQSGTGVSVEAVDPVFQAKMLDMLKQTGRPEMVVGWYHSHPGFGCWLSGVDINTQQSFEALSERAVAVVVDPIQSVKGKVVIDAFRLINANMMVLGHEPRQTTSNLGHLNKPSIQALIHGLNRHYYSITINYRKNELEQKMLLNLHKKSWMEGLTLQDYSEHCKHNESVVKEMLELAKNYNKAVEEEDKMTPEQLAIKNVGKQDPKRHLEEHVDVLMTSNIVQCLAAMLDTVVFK
TPT1 inhibitor: blocks Candida albicans tRNA 2'-phosphotransferase; inhibition, % at 5 µM; recombinant caTPT1, FP RNA substrate dephosphorylation; AID 1962; 0.81% of 300,000 active;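 active = inhibition above the mean of all tested compounds plus 3 SD, set per screening campaign, cut at about 24% in these data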;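 note: plate controls were DMSO alone for no effect and ferristatin control at 100 nM for full effect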
IDE cell inh: inhibits human insulin-degrading enzyme in HEK cells. 0.41% of 320,000 active. inhibition, % at 5.59 µM. AID 434962. P14735. FAbetaB cleavage, fluorescence polarization;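 active = percent inhibition above the average of all tested compounds plus 3 SD, set per screening campaign, cut at about 16% in these data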;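 note: IDE supplied by intact live HEK cells; FP after avidin binding of uncleaved biotin substrate so inhibition keeps polarization high; 0% = DMSO wells and 100% = 60 µM reference IDE inhibitor Ii1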
IDE cell activ: activators of human insulin-degrading enzyme in cells; P14735; HEK cells, FAbeta-B cleavage, fluorescence polarization; 0% vehicle, 100% cell-free pure enzyme wells; activation, % at 5.96 µM; 0.073% of 340,000 active; AID 493087;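 active = activation above the mean of all tested compounds plus 3 SD, set per screening campaign, cut at about 17% in these data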
HNF4A DNA FP: change in binding of human HNF4 alpha to DNA | P41235 | HNF4a-FITC DNA binding, fluorescence polarization, 1 h | activity change, % at 10 µM | 0.3% of 360,000 active | AID 1224865; in the data active = activity change above about 30%, passing the limit was not always enough
CSN inh: inhibitors of human CSN-mediated cullin deneddylation; Q92905; Purified CSN, SCF-Nedd8-OG deneddylation, fluorescence polarization; inhibition, % at 12.5 µM; 0.38% of 360,000 active;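 active = pattern-corrected inhibition above about 35%, with an unprinted fluorescence ratio check between 0.5 and 1.5, limit read from the data, passing the limit was not always enough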;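 note: 0% = enzyme with substrate and 100% = substrate without enzyme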
Target sequence (Q92905 whole entry, looked up, one chain of several): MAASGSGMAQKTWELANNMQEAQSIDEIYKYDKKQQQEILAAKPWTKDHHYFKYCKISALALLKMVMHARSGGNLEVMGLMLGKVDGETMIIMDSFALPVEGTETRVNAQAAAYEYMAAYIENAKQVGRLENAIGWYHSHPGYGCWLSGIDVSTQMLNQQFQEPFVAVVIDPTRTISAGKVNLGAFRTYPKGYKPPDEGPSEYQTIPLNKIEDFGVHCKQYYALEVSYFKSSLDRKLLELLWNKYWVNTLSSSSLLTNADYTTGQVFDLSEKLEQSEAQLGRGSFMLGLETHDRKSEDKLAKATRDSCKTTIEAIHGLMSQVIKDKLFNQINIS
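Material: purified human Csn5 enzyme expressed in HEK293T cells / Medium: Tris buffer pH 7.5, NaCl, DTT, Tween-20, trehalose, ovalbumin / Compound dosing: 12.5 µM single point / Schedule: 90 min incubation of compound, enzyme and substrate at room temperature / Signal: fluorescence polarization of the substrate / Control set: no-enzyme wells high, enzyme-with-substrate wells low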
Rpn11 confirm: Rpn11 inhibition confirmation, single concentration. shares compounds with Rpn11 inh. purified human 26S proteasome, Ub4-pepOG fluorescence polarization; proteasome pretreated with epoxomicin. inhibition, % at 20 µM. 29% of 1,900 active. AID 602318
MMP-2 counter: counter-screen for RPN11 inhibitors: inhibition of human MMP-2; shares compounds with Rpn11 inh; recombinant MMP-2, FRET peptide cleavage fluorescence; inhibition, % at 20 µM; 4% of 1,900 active; AID 602330;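 note: human MMP-2 activated beforehand with APMA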
Thrombin FP: blocks bovine thrombin, flagging nonselective RPN11 hits; shares compounds with Rpn11 inh; bovine thrombin cleavage of Ub4-pepOG, fluorescence polarization; inhibition, % at 20 µM; 13% of 1,900 active;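 active = mean inhibition at least 40% at 20 µM, or signal 3 deviations below plate average, so some actives read negative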;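 note: plate controls were thrombin with DMSO for no effect and buffer wells lacking thrombin for full effect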
An asterisk follows results filed as active; x = no result shown. The list is not random: actives were taken first. Their share in the collection is about 1.7%. Cut-off read from the data, not from the text of the source, unless noted: active = inhibition above about 40%; inactive = the rest.

SMILES	Rpn11 inh	TPT1 inhibitor	IDE cell inh	IDE cell activ	HNF4A DNA FP	CSN inh	Rpn11 confirm	MMP-2 counter	Thrombin FP
COc1ccc2c(C)nc(Nc3nc(-c4ccccc4)cc(=O)[nH]3)nc2c1	45*	1	0	-2	15	24	24	-23	-5
Cc1nc2sc(-c3ccccc3)cc2c(=O)[nH]1	48*	7	0	1	14	-1	10	-24	-1
COC(=O)C[C@H]1CC[C@H](NC(=O)Nc2ccccc2OC)[C@@H](CO)O1	x	x	x	x	2	0	x	x	x
CC(=O)NN1C(=O)/C(=C\c2ccc(Br)o2)SC1=S	50*	5	6	-2	95	33	12	-20	18
FC(F)(F)c1cc(Cl)c2nc(-c3ccco3)c(Cc3ccccc3C(F)(F)F)n2c1	x	x	x	x	13	17	x	x	x
COC(=O)C[C@@H]1CC[C@H](NS(=O)(=O)c2ccccc2F)[C@@H](CO)O1	x	x	x	x	1	-2	x	x	x
Cn1cc(Cc2ccc(C(=O)N3CCN(Cc4ccccc4)CC3)cn2)c2ccccc21	1	x	x	x	-2	-6	x	x	x
CC(C)C(Cl)=NOC(=O)Nc1ccc(S(N)(=O)=O)cc1	-4	x	x	-1	3	0	x	x	x
Cc1cc(/C=C2\SC(=O)N(C)C2=O)c(C)n1-c1ccc(O)cc1	2	3	1	3	2	-2	x	x	x
Fc1ccc(Nc2nc(-c3ccncc3)nc3ccccc23)cc1F	80*	-2	6	-1	19	8	17	-18	-23
COc1cc(NC(=O)c2csc(-c3ccncc3)n2)cc(C(=O)Nc2cccc(C(F)(F)F)c2)c1	2	-1	2	2	3	2	x	x	x
COc1cccc(/C=N/NC(=O)CSc2cccc3cccnc23)c1	38*	3	0	5	-3	112	-16	2	-17
COc1ccc2nc(/C(C#N)=C\c3ccc(C(=O)O)cc3)[nH]c2c1	43*	23	9	-2	13	11	33	-23	27
CCOc1cc(/C=N/NC(=O)C(N)=O)cc(Br)c1O	-4	-4	-4	7	1	8	x	x	x
Cc1ccc(NC(=O)CS(=O)CC(=O)Nc2cnc3ccccc3c2)cc1Cl (stereo not given)	49*	-1	7	0	3	1	10	-28	21
CC1CN(S(=O)(=O)c2cccc(C(=O)OC/C(O)=C(\C#N)c3nc4ccccc4[nH]3)c2)CC(C)O1 (stereo not given)	40*	7	8	0	13	-3	7	-10	4
CC(=O)NC(C)(c1ccccc1)c1nc(-c2ccc(N(C)C)cc2)cs1 (stereo not given)	0	x	x	x	1	1	x	x	x
CC1(C)CC(=O)C=C(Nc2ccc(OCC(F)(F)C(F)F)cc2)C1	105*	0	3	-6	23	4	9	15	3
Cc1ccc(N2CCN(C(C(=O)Nc3c(C)cccc3C)c3ccccc3OC(F)(F)F)CC2)cc1 (stereo not given)	x	x	x	x	4	-1	x	x	x
Cc1ccc(S(=O)(=O)N2[C@@H](c3ccc(Cl)c(Cl)c3)C(C(=O)O)=C[C@H]2CC2CCCC2)cc1	57*	x	-4	6	-3	9	19	-11	12
COc1cc(CNc2ncnc3c2ncn3[C@H]2CN(Cc3ccc(Cl)cc3)C[C@@H](CO)O2)cc(OC)c1OC	2	x	x	x	5	-2	x	x	x
CC(=O)Oc1ccc(C(c2ccc(OC(C)=O)cc2)c2ccccn2)cc1	-1	-3	4	-1	0	-3	x	x	x
O=c1[nH]c2ccc(Cl)cc2c(-c2ccccc2)c1SC(=S)N1CCOCC1	42*	-5	5	-14	-4	1	7	1	-14
CC1(C)Cc2c(C#N)c(NCCCO)nc(-c3ccccc3)c2CO1	68*	-5	2	5	28*	0	-10	-26	-14
COc1cccc(N2CC(C(=O)Nc3nnc(SCCN4CCOCC4)s3)CC2=O)c1 (stereo not given)	52*	0	4	6	-1	6	7	-19	13
SMILES	Rpn11 inh	TPT1 inhibitor	IDE cell inh	IDE cell activ	HNF4A DNA FP	CSN inh	Rpn11 confirm	MMP-2 counter	Thrombin FP
CC(C)Nc1nc(SC(C)C(=O)Nc2ccccc2)nc(N(C)C)n1 (stereo not given)	-1	1	-5	1	3	-2	x	x	x
COc1cc(C)cc(OC)c1OCC(=O)Nc1cc(C)on1	6	x	-3	1	3	0	x	x	x
Cc1cccc(CSc2cccc3cccnc23)c1	70*	1	-3	-1	-2	1	42*	-20	-6
CCC(=O)NC(c1cccs1)c1cc([N+](=O)[O-])c2cccnc2c1O (stereo not given)	40*	0	4	-2	-2	-7	48*	27	-20
CCn1nc(CC(=O)O)c2ccccc2c1=O	47*	-5	-3	2	22	1	-1	-33	-12
O=C(CNC(=O)c1ccc(Br)cc1)OC1CCOC1=O (stereo not given)	2	x	x	x	-3	0	x	x	x
COc1ccc(-n2c(SCC(=O)NCC3CCCO3)nc3ccccc3c2=O)cc1Cl (stereo not given)	47*	x	x	x	37	9	34	-23	14
O=C(NCc1cc(C(F)(F)F)ccc1Cl)c1cccc2c1C(=O)c1ccc(N3CCOCC3)cc1S2(=O)=O	34	x	-2	-4	25	23	x	x	x
COc1cccc(C(O)c2ncc(-c3ccccc3)[nH]2)c1 (stereo not given)	4	x	x	x	0	4	x	x	x
CC1(C(=O)NCc2cccnc2)Cc2c(-c3cccc(C(F)(F)F)c3)ccnc2O1 (stereo not given)	-2	x	x	x	-1	1	x	x	x
C[C@H]1CN([C@@H](C)CO)C(=O)CCCn2nncc2CO[C@H]1CN(C)C(=O)Nc1ccc2c(c1)OCO2	-3	x	x	x	-2	-1	x	x	x
O=[N+]([O-])c1ccc2oc(/C=C/c3ccc(O)cc3)nc2c1	-2	x	x	x	-1	1	x	x	x
O=C(CN(C(=O)c1csnn1)c1ccc2c(c1)OCCO2)NCc1ccc(F)cc1	48*	-4	-5	5	16	0	6	-6	-1
CCCn1c(NC(=O)C2COc3ccccc3O2)nc2ccccc21 (stereo not given)	104*	-6	8	3	-7	0	5	-2	7

Screening data as filed in PubChem BioAssay.
